# High-throughput results deposited in PubChem by several laboratories.
# Hits are enriched below; roughly 2.2% of the tested compounds scored in any of these assays.
# VIM-2 inhibitor – inhibitors of Pseudomonas aeruginosa VIM-2 metallo-beta-lactamase. 290,000 compounds, 0.89% hits. purified VIM-2, nitrocefin hydrolysis, epi-absorbance fluorescence. inhibition, % at 5.6 µM. AID 1527;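 active = inhibition above the mean of all tested compounds plus 3 SD, cutoff set per screening run, cut at about 7.5% in these data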;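 note: red hydrolysis product quenches plate fluorescence so inhibitors raise well fluorescence; 0% = enzyme with DMSO and 100% = DMSO without enzyme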
# Yeast superoxide – lowers age-related superoxide in aged yeast cells. S. cerevisiae aged cells, superoxide DHE fluorescence; active compounds read low. superoxide response (% of plate mean), % at 10 µM. 330,000 compounds, 0.18% hits. AID 2690;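 active = superoxide response under a set limit, about three screen SD below normal, cut at about 65% in these data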;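 note: yeast aged for seven days with compound at 30 °C before DHE staining; 100% = average MFI of all compound-treated wells on the plate with controls excluded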
# PHOSPHO1 block – inhibitors of human PHOSPHO1 phosphatase; Q8TCT1; recombinant PHOSPHO1, absorbance phosphatase assay; inhibition, % at 13.3 µM; 290,000 compounds, 1.1% hits; in the data active = inhibition above about 60%
# Target sequence (Q8TCT1 whole entry, looked up): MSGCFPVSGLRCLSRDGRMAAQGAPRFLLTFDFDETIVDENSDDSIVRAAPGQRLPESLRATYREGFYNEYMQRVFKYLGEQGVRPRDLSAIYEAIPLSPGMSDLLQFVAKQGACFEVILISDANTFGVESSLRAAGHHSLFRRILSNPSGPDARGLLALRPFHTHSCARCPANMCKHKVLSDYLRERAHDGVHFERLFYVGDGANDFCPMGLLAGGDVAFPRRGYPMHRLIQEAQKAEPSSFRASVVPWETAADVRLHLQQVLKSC
# PvdQ inh – P. aeruginosa PvdQ acylase inhibition; purified PvdQ acylase, fluorescence plate reader; inhibition, % at 10 µM; 340,000 compounds, 0.063% hits; AID 488965; in the data active = inhibition above about 30%, passing the limit was not always enough;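 note: 0% = vehicle neutral wells and 100% = reference inhibitor wells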
# IMP-1 inh – blocks Pseudomonas aeruginosa IMP-1 metallo-beta-lactamase; purified IMP-1, nitrocefin hydrolysis, epi-absorbance fluorescence; inhibition, % at 5.6 µM; 290,000 compounds, 0.45% hits;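 active = inhibition above the mean plus 3 SD of all compounds in the same screening run, cut at about 4.5% in these data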;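 note: 0% = IMP-1 with DMSO and 100% = DMSO wells lacking enzyme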
#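 System: purified recombinant IMP-1 beta-lactamase. Medium: Zinc- and detergent-supplemented HEPES buffer, pH 7.1. Compound: one 5.6 µM dose […]. Schedule: 15 min preincubation plus 25 min reaction at 25 °C. Technique: Epi-absorbance fluorescence, 480 nm excitation, 530 nm emission.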
# Starred values were filed as active, the others as inactive; . = no result given.
SMILES,VIM-2 inhibitor,Yeast superoxide,PHOSPHO1 block,PvdQ inh,IMP-1 inh
Cc1cc(NC(=O)Nc2ccc(F)c(Cl)c2)no1,-3,132,-17,44*,-1
O=C(Nc1cc(S(=O)(=O)N2CCOCC2)ccc1N1CCCCC1)c1ccccc1Br,.,102,.,-3,.
COc1ccc(CC(=O)Nc2ccccc2N2CCOCC2)cc1OC,-1,91,-12,12,-4
O=C(c1ccccc1)N1CCN(CC(O)Cn2ccc3ccccc32)CC1 (stereo not drawn),-3,98,66*,-2,-2
Cc1cc(Cl)ccc1OCc1n[nH]c(=S)n1C1CCCCC1,-1,114,55,-11,-1
c1ccc(Cc2nnc3sc(-c4ccncc4)nn23)cc1,-3,97,80*,-4,-2
CCOC(=O)C1=C(C)Nc2nc(SCC)nn2C1c1ccc(OC)cc1 (stereo not drawn),1,104,-16,-2,-1
Cc1ccc(NCc2nnc(SCC(=O)O)n2-c2ccc(C)cc2)cc1,2,122,67*,-1,-5
CCOC(=O)C1CCCN(C(=O)CNC(=O)c2ccc(Br)o2)C1 (stereo not drawn),.,98,.,2,.
Cc1ccccc1NC(=S)C1=C(O)c2sccc2N(C)S1(=O)=O,-4,166,92*,-4,-3
Cc1ccc(SC(C)C(=O)Nc2ncn[nH]2)cc1 (stereo not drawn),-6,96,-3,-12,39*
Cn1c(C(=O)NCCCN2CCN(c3ccc(F)cc3)CC2)cc2c(=O)n(C)c3ccccc3c21,.,.,.,-4,.
CCCCCc1c(O)nc(SCC(=O)O)[nH]c1=O,-1,.,.,.,0
CCOC(=O)CN(C(=O)CSc1nnc(COc2ccc(OC)cc2)n1C)c1ccccc1,-2,103,74*,-13,-1
O=C(Nc1ccccc1)c1nnsc1S(=O)c1ccc(Cl)cc1 (stereo not drawn),1,84,93*,-17,-1
O=S(=O)(Nc1ccccc1N1CCCCC1)c1ccc(F)cc1,0,101,-2,-9,4.7*
COc1ccc(CC(=O)Oc2ccccc2[N+](=O)[O-])cc1,0,118,40,-7,13*
CNC(=S)N/N=C/c1ccc(N(C)C)cc1,0,99,61*,-11,-2
COc1ccc(N(CC(=O)NC2CCCC2)C(=O)c2ccc(C)s2)cc1OC,-2,92,31,-7,0
CN1CCN(c2ccc(S(=O)(=O)N3CCOCC3)cc2NC(=O)COc2ccc(C#N)cc2)CC1,.,.,.,-11,.
CCCC(=O)Nc1nc(C)c(-c2csc(Nc3ccccc3OC)n2)s1,-1,102,86*,-8,-2
COC(=O)c1cc(C)sc1NC(=O)CSc1ncccn1,-4,99,38,-5,-5
O=C(NCCCn1ccnc1)C(=O)NCC1OCCN1S(=O)(=O)c1ccc(Br)cc1 (stereo not drawn),-1,122,-2,-16,7.0*
CNC(=S)N/N=C/c1ccc(C(C)C)cc1,-2,80,.,-2,-1
CCN(C(=O)CN1CCCC(C)C1)c1c(N)n(Cc2ccccc2)c(=O)[nH]c1=O (stereo not drawn),.,86,.,4,.
SMILES,VIM-2 inhibitor,Yeast superoxide,PHOSPHO1 block,PvdQ inh,IMP-1 inh
Cc1ccc(-c2cnc(SCC(=O)N3CCCc4ccccc43)n2C)cc1,0,110,77*,2,-3
CCOc1ccccc1NC(=O)C1=C(C)NC(=O)NC1c1cccc(OC)c1OC (stereo not drawn),-1,110,62*,7,-2
Clc1ccccc1Nc1nnc(-c2ccncc2)s1,-2,103,-32,-3,-1
CC1=Nn2c(nnc2-c2n[nH]c3c2CCC3)SC1,0,105,11,1,-1
CCOc1cc(C(=O)OCC(=O)N(C)c2ccccc2)cc(OCC)c1OCC,0,91,35,9,12*
CC[C@]12C(=O)N(C)C[C@H]([C@@H]3C(=O)N(C)C(=O)[C@@H]31)N2C(=O)c1ccc(Cl)c(Cl)c1,.,.,.,-12,.
CCOC(=O)c1[nH]c2ccc(Br)cc2c1NC(=O)CCN1CCCCC1,-3,.,-19,.,-2
CC1(C)Oc2c(ccc(O)c2CN2CCOCC2)C2=C1CCCC2,.,.,.,-15,.
CN(C)C(=O)c1sccc1Oc1ccc(F)cc1[N+](=O)[O-],1,97,36,-9,-2
Cc1ccc(Sc2c([N+](=O)[O-])ncn2C)cc1,-2,108,-12,19,-2
Cn1c(N)c(C(=O)COC(=O)c2cc(S(=O)(=O)NCc3ccccc3)ccc2O)c(=O)n(C)c1=O,.,.,.,-12,.
CCOc1cc(C(=O)CSc2nnc(CNc3ccc(Cl)cc3)o2)ccc1NC(=O)CC,-3,113,84*,-15,-1
Cc1ccc2c(c1C)NC(C)CC2C (stereo not drawn),2,99,-14,-9,5.0*
O=[N+]([O-])c1ccc(Nc2cccc3c2[nH]c2c(-c4ccccc4)nccc23)c([N+](=O)[O-])c1,.,.,.,0,.
Cc1ccc(NC(=O)CSc2nc3ccccc3c(=O)n2CCCC(=O)N2CCCC2)cc1,1,89,26,-11,10*
Cn1c(=O)[nH]c(=O)c2c1nc(SCC(=O)O)n2CCc1ccccc1,0,88,91*,5,-5
Cc1cccc(-n2cnc(C(=O)O)c2)n1,9.7*,95,-4,-10,-1
COc1cc(/C=N/n2c(-c3ccccc3)n[nH]c2=S)cc(OC)c1O,1,91,37,-1,-3
Cc1cc2ncn(/N=C/c3ccc([N+](=O)[O-])o3)c2cc1C,-1,109,69*,2,-2
CN(C)c1ccc(NC(=O)CSc2nnc(-c3cccs3)n2Cc2ccco2)cc1,5,107,90*,-1,-1
O=C(/C=C/c1ccccc1Cl)Nc1ccncc1,-4,110,5,-12,-1
CCCCN(C(=O)c1cccc(S(=O)(=O)N2CCN(C)CC2)c1)c1c(N)n(CCC)c(=O)[nH]c1=O,.,96,.,7,.
COc1ccc(C(=O)c2sc3nc(-c4ccc(OC)cc4)ccc3c2N)cc1,0,91,3,-22,-1
C#CCOCCOCCOCCNc1nc(N2CCN(C(=O)[C@H]([C@@H](C)CC)n3cc([C@@H](N)CO)nn3)CC2)nc(N2CCN(C(=O)[C@H](Cc3cc4ccccc4[nH]3)n3cc([C@@H](N)C(C)CC)nn3)CC2)n1 (stereo partly drawn),-4,104,28,.,7.0*
CCN(CC)c1ccc2cc(-c3nc4ccccc4n3C)c(=O)oc2c1,-2,123,-1,14,0
N#Cc1cc(-c2ccccc2)cnc1Cl,-1,99,-22,37*,-2
Cc1cc(C(=O)CSc2nnc(-c3ccc(F)cc3)o2)c(C)n1CC1COc2ccccc2O1 (stereo not drawn),1,101,91*,4,-2
Nc1ccccc1C(=O)N1O[C@@H]2C=C[C@H]1CC2,.,97,.,-13,.
O=C(c1cc2c(=O)n3ccccc3nc2s1)N1CCN(Cc2ccccc2)CC1,8.2*,92,27,-9,-2
